In general, GI50 refers to the concentration at which growth is held to half of that of the control. What is called MIC is the lowest concentration found to suppress growth. A low value points to a more susceptible organism.

Common to all, as to type: functional
Assay [1] deals with MCF7. The assay can be described thus: Growth inhibition of human MCF7 cells after 24 hrs by SRB assay. As to conditions: MCF7, 24 h. In outline:
(§1)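 Human breast cancer MCF-7 cells were exposed to each compound at four doses (1 × 10^-7, 10^-6, 10^-5 and 10^-4 M) and growth was read by sulforhodamine B assay. Values are % control growth, with negative numbers meaning cell kill. GI50 is the concentration giving 50% inhibition of cell growth. Positive controls were included, and each experiment was done three times.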
(The SRB assay estimates cell density from bound dye.)

Assay [2] concerns MCF7. The experiment in a line: Growth inhibition of human MCF7 cells at 10 uM after 24 hrs by SRB assay. As to conditions: MCF7, 24 h, read-out: GI. The procedure, abridged: as §1
The test system of assay [3] is MCF7. The assay can be described thus: Growth inhibition of human MCF7 cells at 100 uM after 24 hrs by SRB assay. Conditions: MCF7, 24 h, read-out: GI. In outline: as §1
For assay [4], the system named is MCF7. The experiment in a line: Growth inhibition of human MCF7 cells at 0.1 uM after 24 hrs by SRB assay. As to conditions: MCF7, 24 h, read-out: GI. The procedure, abridged: as §1
Assay [5] deals with MCF7. The experiment in a line: Growth inhibition of human MCF7 cells at 1 uM after 24 hrs by SRB assay. As to conditions: MCF7, 24 h, read-out: GI. In outline:
as §1

The test system of assay [6] is Mycobacterium tuberculosis. The assay can be described thus: Antitubercular activity against Mycobacterium tuberculosis H37Rv after 5 days by microplate Alamar blue assay. Conditions: 120 h. In outline: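 MIC read by resazurin (Alamar Blue) microplate assay after 5 days of incubation at 37 °C. Run in duplicate each time, repeated twice, and MIC confirmed in a BacT/ALERT MP mycobacterial detection system.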
Background: Alamar Blue is a resazurin reagent that responds to reducing activity.

≈ marks a conversion by molar mass, not a printed value. Bounds are passed on as bounds.

The compound `CCOC(=O)C1=C(C)NC(=S)NC1c1cn(-c2ccccc2)nc1-c1ccc(Cl)cc1` (stereo unspecified) showed a GI50 in the assay on MCF7 [1] of 33.2 µM. Moreover, the inhibition of growth at 10 µM in the assay on MCF7 [2] came to 70.6%. Besides, the inhibition of growth at 100 µM in the assay on MCF7 [3] was 99.2%. For the same compound, in the assay with MCF7 [4], the inhibition of growth at 0.1 µM was found to be 4.1%. In the assay with MCF7 [5], the inhibition of growth at 1 µM is 12%. In assay [6], it took 0.125 µg/mL (≈ 0.276 µM) to inhibit growth (MIC).
In the case of `CCOC(=O)C1=C(C)NC(=O)NC1c1cn(-c2ccccc2)nc1-c1ccc(Cl)cc1` (stereo unspecified), in the assay on MCF7 [1], the GI50 stood at 68.8 µM. For the same compound, in the assay on MCF7 [2], the inhibition of growth at 10 µM is 17.1%. In addition, the inhibition of growth at 100 µM in the assay on MCF7 [3] came to 70.3%. The same compound displayed an MIC in assay [6] of 0.25 µg/mL (≈ 0.572 µM).
In the assay with MCF7 [1], `CCOC(=O)C1=C(C)NC(=O)NC1c1cn(-c2ccccc2)nc1-c1ccccc1` (stereo unspecified) registered a GI50 of 60.8 µM. In addition, in the assay on MCF7 [2], the inhibition of growth at 10 µM is less than 10%. In the assay on MCF7 [3], the inhibition of growth at 100 µM was 86%. The compound also gave an MIC in assay [6] of 16 µg/mL (≈ 39.8 µM).
`CCOC(=O)C1=C(C)NC(=S)NC1c1cn(-c2ccccc2)nc1-c1ccccc1` (stereo unspecified) displayed a GI50 in the assay on MCF7 [1] of 42 µM. Moreover, the inhibition of growth at 10 µM with MCF7 [2] turned out to be 30.4%. For the same compound, the inhibition of growth at 100 µM in the assay on MCF7 [3] is -12%. Inhibition of growth in assay [6] (MIC) required 32 µg/mL (≈ 76.5 µM).
`CC1=C(C(=O)Nc2ccccc2)C(c2cn(-c3ccccc3)nc2-c2ccccc2)NC(=O)N1` (stereo unspecified) displayed a 50% growth inhibitory concentration (GI50) with MCF7 [1] of 80.6 µM. For the same compound, the inhibition of growth at 10 µM in the assay with MCF7 [2] was less than 10%. Further, the inhibition of growth at 100 µM with MCF7 [3] came out at 63.2%. This compound also displayed an MIC in assay [6] of 32 µg/mL (≈ 71.2 µM).
For `CC1=C(C(=O)Nc2ccccc2)C(c2cn(-c3ccccc3)nc2-c2ccccc2)NC(=S)N1` (stereo unspecified) the same measures were 88.2 µM, less than 10%, 57.4% and 32 µg/mL (≈ 68.7 µM).
`CC1=C(C(=O)Nc2ccc(C)cc2)C(c2cn(-c3ccccc3)nc2-c2ccccc2)NC(=O)N1` (stereo unspecified) came in with a GI50 in the assay on MCF7 [1] of 71.7 µM. In addition, in the assay with MCF7 [2], the inhibition of growth at 10 µM was 11.9%. In addition, in the assay with MCF7 [3], the inhibition of growth at 100 µM is 68.6%. Moreover, the MIC in assay [6] amounted to 32 µg/mL (≈ 69 µM).
For `CC1=C(C(=O)Nc2ccc(C)cc2)C(c2cn(-c3ccccc3)nc2-c2ccccc2)NC(=S)N1` (stereo unspecified), in the assay with MCF7 [1], it took 56.1 µM to inhibit growth by half (GI50). Moreover, the inhibition of growth at 10 µM with MCF7 [2] was 19.7%. The inhibition of growth at 100 µM in the assay with MCF7 [3] turned out to be 84.3%. Also, inhibition of growth in assay [6] (MIC) required 16 µg/mL (≈ 33.4 µM).
Regarding `COc1ccc(NC(=O)C2=C(C)NC(=S)NC2c2cn(-c3ccccc3)nc2-c2ccccc2)cc1` (stereo unspecified), the GI50 in the assay with MCF7 [1] stood at 77.3 µM. Also, the inhibition of growth at 10 µM in the assay with MCF7 [2] is less than 10%. In the assay on MCF7 [3], the inhibition of growth at 100 µM came to 63.9%. The same compound displayed an MIC in assay [6] of 8 µg/mL (≈ 16.1 µM).
`CC1=C(C(=O)Nc2ccc(Cl)cc2)C(c2cn(-c3ccccc3)nc2-c2ccccc2)NC(=S)N1` (stereo unspecified) registered a GI50 in the assay on MCF7 [1] of 34.7 µM. The inhibition of growth at 10 µM in the assay on MCF7 [2] was 48.6%. The inhibition of growth at 100 µM with MCF7 [3] was -12.8%. Also, in assay [6], the MIC turned out to be 8 µg/mL (≈ 16 µM).
Turning to `CC1=C(C(=O)Nc2ccccc2Cl)C(c2cn(-c3ccccc3)nc2-c2ccccc2)NC(=O)N1` (stereo unspecified), in the assay with MCF7 [1], the GI50 was 66.6 µM. Also, the inhibition of growth at 10 µM in the assay with MCF7 [2] worked out at 13.9%. The inhibition of growth at 100 µM with MCF7 [3] came out at 72.2%. The compound further returned a minimum inhibitory concentration (MIC) in assay [6] of 32 µg/mL (≈ 66.1 µM).
For `CC1=C(C(=O)Nc2ccccc2Cl)C(c2cn(-c3ccccc3)nc2-c2ccccc2)NC(=S)N1` (stereo unspecified) the same measures were 68.8 µM, 16.5%, 68.5% and 16 µg/mL (≈ 32 µM).
The corresponding values for `CC1=C(C(=O)Nc2ccc([N+](=O)[O-])cc2)C(c2cn(-c3ccccc3)nc2-c2ccccc2)NC(=O)N1` (stereo unspecified) are 35.5 µM, 27.3%, -17.7% and 16 µg/mL (≈ 32.4 µM).
In the assay on MCF7 [1], `CC1=C(C(=O)Nc2ccc([N+](=O)[O-])cc2)C(c2cn(-c3ccccc3)nc2-c2ccccc2)NC(=S)N1` (stereo unspecified) had a GI50 of 41.4 µM. In the assay with MCF7 [2], the inhibition of growth at 10 µM was found to be 48.4%. The inhibition of growth at 100 µM in the assay on MCF7 [3] is 99.3%. In addition, the minimal inhibitory concentration (MIC) in assay [6] was 32 µg/mL (≈ 62.7 µM).
The compound `CC1=C(C(=O)Nc2ccccc2)C(c2cn(-c3ccccc3)nc2-c2ccc(Cl)cc2)NC(=O)N1` (stereo unspecified) came in with a GI50 in the assay on MCF7 [1] of 65.5 µM. Also, the inhibition of growth at 10 µM with MCF7 [2] was found to be 19.6%. The inhibition of growth at 100 µM in the assay on MCF7 [3] turned out to be 71.7%. The MIC in assay [6] turned out to be 2 µg/mL (≈ 4.13 µM).
Consider `CC1=C(C(=O)Nc2ccccc2)C(c2cn(-c3ccccc3)nc2-c2ccc(Cl)cc2)NC(=S)N1` (stereo unspecified), for which, in the assay with MCF7 [1], the GI50 came to 61.5 µM. The inhibition of growth at 10 µM with MCF7 [2] turned out to be 24.2%. For the same compound, in the assay on MCF7 [3], the inhibition of growth at 100 µM came to 74.7%. This compound also displayed an MIC in assay [6] of 32 µg/mL (≈ 64 µM).
With `CC1=C(C(=O)Nc2ccc(C)cc2)C(c2cn(-c3ccccc3)nc2-c2ccc(Cl)cc2)NC(=O)N1` (stereo unspecified), it took 69.7 µM to inhibit growth with MCF7 [1] by half (GI50). The inhibition of growth at 10 µM in the assay with MCF7 [2] turned out to be 13.6%. Further, the inhibition of growth at 100 µM with MCF7 [3] came to 70.4%. The compound further registered an MIC in assay [6] of 32 µg/mL (≈ 64.3 µM).
For `CC1=C(C(=O)Nc2ccc(C)cc2)C(c2cn(-c3ccccc3)nc2-c2ccc(Cl)cc2)NC(=S)N1` (stereo unspecified) the same measures were 43.5 µM, 63.7%, 84.9% and 2 µg/mL (≈ 3.89 µM).
In turn, `COc1ccc(NC(=O)C2=C(C)NC(=O)NC2c2cn(-c3ccccc3)nc2-c2ccc(Cl)cc2)cc1` (stereo unspecified) had a GI50 in the assay with MCF7 [1] of 69.7 µM. Moreover, in the assay with MCF7 [2], the inhibition of growth at 10 µM was less than 10%. Also, the inhibition of growth at 100 µM with MCF7 [3] turned out to be 72.1%. Besides, the MIC in assay [6] was found to be 1 µg/mL (≈ 1.95 µM).
`COc1ccc(NC(=O)C2=C(C)NC(=S)NC2c2cn(-c3ccccc3)nc2-c2ccc(Cl)cc2)cc1` (stereo unspecified) came in with a GI50 with MCF7 [1] of 70 µM. The inhibition of growth at 10 µM with MCF7 [2] was less than 10%. Further, the inhibition of growth at 100 µM in the assay on MCF7 [3] is 72%. This compound also displayed an MIC in assay [6] of 16 µg/mL (≈ 30.2 µM).
For `CC1=C(C(=O)Nc2ccc(Cl)cc2)C(c2cn(-c3ccccc3)nc2-c2ccc(Cl)cc2)NC(=O)N1` (stereo unspecified) the same measures were 56.9 µM, less than 10%, 88.7% and 32 µg/mL (≈ 61.7 µM).

These data come from ChEMBL document CHEMBL2016524, “Synthesis and in vitro anticancer and antitubercular activity of diarylpyrazole ligated dihydropyrimidines possessing lipophilic carbamoyl group” (2012).
